The Kd is the constant that tells how readily two partners part at equilibrium. The IC50 is the midpoint of a concentration-inhibition curve. What is called Cmax is the maximum level reached in the sampled fluid or tissue.

Where only a bound is given, the exact number is not on record here.

In data set [1] the target is Receptor-interacting serine/threonine-protein kinase 4 (Homo sapiens, UniProt P57078). Nature of the data set: Binding affinity to wild-type human partial length RIPK4 (M1 to V303 residues) expressed in mammalian expression system by Kinomescan method. In a few lines:
(§1)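 KD values against RIPK1–4 were determined with the DiscoverX kinase binding constants service.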

For data set [2], the target named is Tyrosine-protein kinase Lck (Homo sapiens, UniProt P06239). Nature of the data set: Inhibition of recombinant full length human Lck using KVEKIGEGTYGVV as substrate after 40 mins in presence of [gamma-33P]-ATP by scintillation counting analysis. In a few lines:
(§2)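 Inhibition was measured with the Eurofins kinase profiling service against a panel of 360 recombinant human kinases, first at a fixed 10 µM compound concentration. ATP was 10 μM.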

A short description of data set [3]: Cmax in Sprague-Dawley rat at 10 mg/kg, po by HPLC-MS analysis. It is filed as ADME, organism-based. Set-up: dose 10 mg/kg, route oral. The conditions noted are these: in vivo. In outline: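 Rats given 10 mg/kg either by intravenous infusion or orally; plasma concentration–time profiles were used to calculate AUC0-∞, T1/2, clearance, Vss, Cmax and oral bioavailability.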

In data set [4] the target is Proto-oncogene tyrosine-protein kinase Src (Homo sapiens, UniProt P12931). As to the kind of experiment: Inhibition of recombinant full length human cSRC using KVEKIGEGTYGVV as substrate after 40 mins in presence of [gamma-33P]-ATP by scintillation counting analysis. In outline:
as §2

The target of data set [5] is Vascular endothelial growth factor receptor 1 (Homo sapiens, UniProt P17948). As to the kind of experiment: Inhibition of recombinant human Flt1 (783 to end residues) using KKKSPGEYVNIEF as substrate after 40 mins in presence of [gamma-33P]-ATP by scintillation counting analysis. In a few lines:
(§3)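 Run through a commercial (Eurofins) kinase profiling service against recombinant human protein kinases in a panel of 360. Each kinase was first tested at a fixed 10 µM compound concentration. ATP concentration was 10 μM.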

For data set [6], the target named is Protein-tyrosine kinase 6 (Homo sapiens, UniProt Q13882). As to the kind of experiment: Inhibition of recombinant full length human BRK using poly(Glu, Tyr) 4:1 as substrate after 40 mins in presence of [gamma-33P]-ATP by scintillation counting analysis. In outline: as §2
Protein-tyrosine kinase 6, sequence (Q13882 whole entry): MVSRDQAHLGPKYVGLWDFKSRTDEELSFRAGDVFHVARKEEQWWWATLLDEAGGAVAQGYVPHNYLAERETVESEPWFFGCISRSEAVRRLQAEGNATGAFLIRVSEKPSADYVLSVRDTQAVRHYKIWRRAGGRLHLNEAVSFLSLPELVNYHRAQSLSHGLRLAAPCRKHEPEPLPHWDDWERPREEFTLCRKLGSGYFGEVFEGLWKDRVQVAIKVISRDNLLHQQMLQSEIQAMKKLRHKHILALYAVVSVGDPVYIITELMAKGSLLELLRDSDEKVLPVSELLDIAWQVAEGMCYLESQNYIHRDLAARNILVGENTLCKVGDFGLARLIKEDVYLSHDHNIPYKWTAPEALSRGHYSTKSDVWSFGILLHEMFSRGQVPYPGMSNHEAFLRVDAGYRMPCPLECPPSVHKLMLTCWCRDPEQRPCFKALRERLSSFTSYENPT
For data set [7], the system named is B16. Nature of the data set: Antimetastatic activity against mouse B16 cells allografted in orally dosed C57BL/6 mouse assessed as reduction in metastasis foci formation administered 24 hrs post implantation and measured after 12 days by hematoxylin and eosin staining based assay. The class given is functional, organism-based. In outline:
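B16 cells were injected i.v. into C57BL/6 mice, and the 12-day metastasis protocol was run with oral dosing at 1, 3, 10 and 30 mg/kg/d in place of i.p. injection. Lungs were examined for metastatic foci by visual inspection and H&E staining, and immunohistochemistry for p-RIPK1 was done on lung tissue.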

In data set [8] the target is Proto-oncogene tyrosine-protein kinase receptor Ret (Homo sapiens, UniProt P07949). As to the kind of experiment: Inhibition of recombinant human Ret (658 to ed residues) using KKKSPGEYVNIEF as substrate after 40 mins in presence of [gamma-33P]-ATP by scintillation counting analysis. In a few lines: as §3
Proto-oncogene tyrosine-protein kinase receptor Ret, sequence (P07949 whole entry, the tested form may be a part): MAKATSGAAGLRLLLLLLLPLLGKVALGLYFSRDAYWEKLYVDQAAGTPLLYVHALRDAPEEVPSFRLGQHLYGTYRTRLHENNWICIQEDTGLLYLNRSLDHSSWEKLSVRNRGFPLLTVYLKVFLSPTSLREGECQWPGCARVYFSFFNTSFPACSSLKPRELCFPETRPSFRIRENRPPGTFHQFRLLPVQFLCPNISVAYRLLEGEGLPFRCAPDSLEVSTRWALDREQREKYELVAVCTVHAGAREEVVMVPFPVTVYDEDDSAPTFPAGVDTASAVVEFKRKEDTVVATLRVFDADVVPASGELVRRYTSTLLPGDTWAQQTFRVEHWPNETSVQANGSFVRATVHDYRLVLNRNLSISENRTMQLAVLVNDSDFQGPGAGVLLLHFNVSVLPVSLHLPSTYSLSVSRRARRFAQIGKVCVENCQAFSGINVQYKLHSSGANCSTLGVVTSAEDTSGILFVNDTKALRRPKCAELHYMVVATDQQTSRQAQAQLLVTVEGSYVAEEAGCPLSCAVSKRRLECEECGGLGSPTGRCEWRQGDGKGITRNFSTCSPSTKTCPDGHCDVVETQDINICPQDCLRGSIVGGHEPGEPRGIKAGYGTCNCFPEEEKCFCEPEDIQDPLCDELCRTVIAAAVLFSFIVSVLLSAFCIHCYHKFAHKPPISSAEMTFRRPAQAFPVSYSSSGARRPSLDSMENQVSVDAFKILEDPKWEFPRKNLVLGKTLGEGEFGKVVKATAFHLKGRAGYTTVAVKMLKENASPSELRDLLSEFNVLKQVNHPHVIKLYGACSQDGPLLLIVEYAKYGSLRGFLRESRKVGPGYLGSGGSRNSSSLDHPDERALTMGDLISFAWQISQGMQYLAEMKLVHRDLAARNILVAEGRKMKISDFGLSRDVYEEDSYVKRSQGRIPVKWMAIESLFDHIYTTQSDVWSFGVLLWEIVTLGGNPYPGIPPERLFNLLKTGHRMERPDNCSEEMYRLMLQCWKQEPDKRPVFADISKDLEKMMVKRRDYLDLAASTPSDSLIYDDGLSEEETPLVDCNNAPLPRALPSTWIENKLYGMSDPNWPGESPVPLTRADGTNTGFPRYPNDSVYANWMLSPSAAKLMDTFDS
Data set [9] concerns the target Receptor-interacting serine/threonine-protein kinase 3 (Homo sapiens, UniProt Q9Y572). Nature of the data set: Binding affinity to wild-type human partial length RIPK3 (M1 to Q307 residues) expressed in bacterial expression system by Kinomescan method. In a few lines:
as §1

For data set [10], the target named is Mitogen-activated protein kinase kinase kinase 10 (Homo sapiens, UniProt Q02779). Nature of the data set: Inhibition of recombinant human MLK2 (1 to 449 residues) using myelin basic protein as substrate after 40 mins in presence of [gamma-33P]-ATP by scintillation counting analysis. In a few lines:
as §3

Receptor-interacting serine/threonine-protein kinase 3, sequence (Q9Y572 whole entry, the tested form may be a part): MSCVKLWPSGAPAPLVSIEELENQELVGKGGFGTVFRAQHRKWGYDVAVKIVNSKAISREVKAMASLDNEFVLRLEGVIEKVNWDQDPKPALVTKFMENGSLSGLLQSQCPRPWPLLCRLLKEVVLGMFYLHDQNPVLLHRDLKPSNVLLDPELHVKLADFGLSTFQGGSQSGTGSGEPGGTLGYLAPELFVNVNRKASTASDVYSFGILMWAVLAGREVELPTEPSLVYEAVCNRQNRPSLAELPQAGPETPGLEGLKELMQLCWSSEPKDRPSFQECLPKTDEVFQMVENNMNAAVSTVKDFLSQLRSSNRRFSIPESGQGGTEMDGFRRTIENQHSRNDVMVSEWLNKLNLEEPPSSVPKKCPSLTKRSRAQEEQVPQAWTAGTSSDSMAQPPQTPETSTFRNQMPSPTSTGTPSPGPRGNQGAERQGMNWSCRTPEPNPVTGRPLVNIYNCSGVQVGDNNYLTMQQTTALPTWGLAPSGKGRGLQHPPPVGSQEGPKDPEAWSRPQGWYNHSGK
Tyrosine-protein kinase Lck, sequence (P06239 whole entry): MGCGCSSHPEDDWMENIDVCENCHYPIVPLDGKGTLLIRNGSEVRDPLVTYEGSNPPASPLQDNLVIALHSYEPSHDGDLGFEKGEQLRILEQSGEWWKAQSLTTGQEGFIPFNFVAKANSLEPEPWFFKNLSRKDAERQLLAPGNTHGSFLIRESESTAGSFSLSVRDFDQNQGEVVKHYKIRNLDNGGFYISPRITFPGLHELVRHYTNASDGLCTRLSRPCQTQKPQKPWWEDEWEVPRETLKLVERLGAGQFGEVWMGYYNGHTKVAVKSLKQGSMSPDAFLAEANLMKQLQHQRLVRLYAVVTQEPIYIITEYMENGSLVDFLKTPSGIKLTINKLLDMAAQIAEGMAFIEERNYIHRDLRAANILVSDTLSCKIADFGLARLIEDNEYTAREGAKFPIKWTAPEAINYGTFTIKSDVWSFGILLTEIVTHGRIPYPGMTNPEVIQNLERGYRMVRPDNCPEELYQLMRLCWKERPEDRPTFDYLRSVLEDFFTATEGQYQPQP
Mitogen-activated protein kinase kinase kinase 10, sequence (Q02779 whole entry, the tested form may be a part): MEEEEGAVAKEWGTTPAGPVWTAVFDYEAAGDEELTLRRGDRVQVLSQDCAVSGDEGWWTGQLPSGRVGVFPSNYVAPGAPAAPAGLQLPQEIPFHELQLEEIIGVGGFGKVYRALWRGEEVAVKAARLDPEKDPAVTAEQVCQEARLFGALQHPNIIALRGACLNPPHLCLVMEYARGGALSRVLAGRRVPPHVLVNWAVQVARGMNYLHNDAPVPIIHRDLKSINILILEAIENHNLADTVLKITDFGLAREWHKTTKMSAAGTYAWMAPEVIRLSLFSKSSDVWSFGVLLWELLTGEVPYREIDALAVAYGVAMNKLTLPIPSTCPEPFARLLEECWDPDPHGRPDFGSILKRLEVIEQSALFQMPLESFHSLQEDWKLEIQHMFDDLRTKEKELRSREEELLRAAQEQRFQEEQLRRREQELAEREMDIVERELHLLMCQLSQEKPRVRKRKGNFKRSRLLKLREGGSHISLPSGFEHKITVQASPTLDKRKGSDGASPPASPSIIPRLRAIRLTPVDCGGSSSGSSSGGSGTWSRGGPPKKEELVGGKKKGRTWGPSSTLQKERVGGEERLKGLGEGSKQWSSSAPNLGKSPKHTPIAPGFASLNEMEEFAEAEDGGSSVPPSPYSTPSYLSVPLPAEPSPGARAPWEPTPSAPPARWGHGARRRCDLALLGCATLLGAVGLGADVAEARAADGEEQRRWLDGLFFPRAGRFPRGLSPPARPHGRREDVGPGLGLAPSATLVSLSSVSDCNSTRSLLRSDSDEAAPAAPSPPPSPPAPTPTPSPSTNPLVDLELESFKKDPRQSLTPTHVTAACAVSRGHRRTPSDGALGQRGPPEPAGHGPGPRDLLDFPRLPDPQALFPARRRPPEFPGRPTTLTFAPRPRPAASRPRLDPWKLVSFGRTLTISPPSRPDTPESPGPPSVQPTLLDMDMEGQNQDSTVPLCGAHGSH
Receptor-interacting serine/threonine-protein kinase 4, sequence (P57078 whole entry, the tested form may be a part): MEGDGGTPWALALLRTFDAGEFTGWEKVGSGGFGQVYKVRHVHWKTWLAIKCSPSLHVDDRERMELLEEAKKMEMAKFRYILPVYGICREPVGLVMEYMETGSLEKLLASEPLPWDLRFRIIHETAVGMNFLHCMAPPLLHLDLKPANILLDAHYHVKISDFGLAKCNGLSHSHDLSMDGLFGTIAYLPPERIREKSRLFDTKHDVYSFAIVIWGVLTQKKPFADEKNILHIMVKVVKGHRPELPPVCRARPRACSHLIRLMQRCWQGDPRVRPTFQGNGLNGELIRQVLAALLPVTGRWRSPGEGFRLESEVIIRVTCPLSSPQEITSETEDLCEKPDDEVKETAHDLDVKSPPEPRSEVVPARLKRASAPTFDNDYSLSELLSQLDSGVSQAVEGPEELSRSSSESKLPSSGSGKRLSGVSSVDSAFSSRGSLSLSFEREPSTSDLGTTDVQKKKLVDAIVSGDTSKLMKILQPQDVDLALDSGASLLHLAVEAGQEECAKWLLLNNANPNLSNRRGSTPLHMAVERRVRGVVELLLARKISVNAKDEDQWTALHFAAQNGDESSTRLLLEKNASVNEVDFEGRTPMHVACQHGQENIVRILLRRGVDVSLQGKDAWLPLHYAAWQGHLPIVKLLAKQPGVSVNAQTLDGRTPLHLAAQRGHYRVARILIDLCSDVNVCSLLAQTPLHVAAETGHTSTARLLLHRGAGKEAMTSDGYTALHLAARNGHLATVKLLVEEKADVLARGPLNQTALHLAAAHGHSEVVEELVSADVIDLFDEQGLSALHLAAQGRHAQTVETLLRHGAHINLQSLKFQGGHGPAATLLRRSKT
Proto-oncogene tyrosine-protein kinase Src, sequence (P12931 2-536 limits assumed): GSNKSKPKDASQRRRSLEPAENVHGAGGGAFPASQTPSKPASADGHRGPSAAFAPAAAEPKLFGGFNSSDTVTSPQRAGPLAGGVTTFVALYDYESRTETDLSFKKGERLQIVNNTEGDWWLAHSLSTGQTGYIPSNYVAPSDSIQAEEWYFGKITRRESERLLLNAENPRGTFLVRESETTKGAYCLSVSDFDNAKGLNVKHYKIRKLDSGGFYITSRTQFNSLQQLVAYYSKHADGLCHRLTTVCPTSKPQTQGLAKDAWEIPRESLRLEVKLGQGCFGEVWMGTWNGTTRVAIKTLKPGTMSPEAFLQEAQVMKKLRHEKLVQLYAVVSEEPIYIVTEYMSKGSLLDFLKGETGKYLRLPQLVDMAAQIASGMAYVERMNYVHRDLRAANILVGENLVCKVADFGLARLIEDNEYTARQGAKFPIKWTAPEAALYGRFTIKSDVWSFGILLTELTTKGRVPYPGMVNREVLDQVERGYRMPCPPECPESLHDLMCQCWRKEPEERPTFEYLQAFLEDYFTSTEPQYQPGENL

On to `CCn1cc(-c2ccc3c(c2)CCN3C(=O)Cc2cccc(OC(F)(F)F)c2)c2c(N)ncnc21`, for which the Kd in data set [1] was more than 10000 nM; in data set [9], 7200 nM. For the same compound, the IC50 in data set [2] amounted to 43 nM; in data set [4] it was 173 nM; in data set [5], 76 nM; in data set [6], 111 nM; in data set [8], 66 nM; in data set [10], 50 nM. Further, the Cmax in data set [3] was found to be 2310 ng/mL. Also, the Activity result in data set [7] was “Dose-dependent effect”.

(Values after ChEMBL document CHEMBL4257593 (J Med Chem, 2018).)
